Test results reported in PMC10357933 (RSC Medicinal Chemistry, 2023).
Where two headings read alike, the source gives them in different places.

Assays:
[1] = target: 3CL^pro (SARS-CoV-2) (Severe acute respiratory syndrome coronavirus 2, UniProt P0DTD1); type: biochemical
[2] = target: PL^pro (SARS-CoV-2) (Severe acute respiratory syndrome coronavirus 2, UniProt P0DTD1); test: biochemical
[3] = Conductometry in DMSO; type: physicochemical; conditions: for Conductivity ΛM: 1.0 mM solution in DMSO; for Increase of molecular conductivity upon 10-fold dilution: diluted solutions 0.1 to 1.0 mM in DMSO
How it was run: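 Test compound dissolved at 1.0 mM, or as indicated, in freshly distilled DMSO (conductivity ≤3 × 10−8 […]). Conductivity measured at 25 ± 2 °C immediately after complete dissolution, then after 24 h and after 48 h.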

[4] = system: SARS-CoV-2 B.1; test: Antiviral activity against SARS-CoV-2 in Caco-2-F03 cells; type: cell-based; conditions: for Effect on viral activity at higher dosages: overlapping with toxicity
[5] = target: PL^pro (SARS-CoV) (Severe acute respiratory syndrome coronavirus, UniProt P0C6X7); type: biochemical; conditions: read-out: IC50 PL^pro (SARS-CoV)
[6] = system: CaCo-2 cells; test: Toxicity against host cells; type: cell-based, human; conditions: 25 to 500 μM, 24 h / 48 h
How it was run: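 Caco-2 cells were grown to almost confluent monolayers in 96-well plates. Test compound was given as a DMSO stock (DMSO 0.2%) diluted in DMEM with 1% fetal calf serum and 50 mg L−1 gentamicin, at 25–500 μM. Exposure was 24 h and 48 h at 37 °C/5% CO2. Viability was measured by crystal violet staining as % of untreated control, in three independent experiments.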

[7] = target: T1, SARS-CoV-2 PL^pro (Severe acute respiratory syndrome coronavirus 2, UniProt P0DTD1); test: Michaelis-Menten kinetics with SARS-CoV-2 PLpro; type: biochemical
[8] = target: T1, SARS-CoV-2 PL^pro; test: Zn-ejection assay with FluoZin-3; type: biochemical; conditions: 0.5 μM PLpro, 100 min
[9] = 3CL^pro, 50 μM, ± SD of 2 experiments
[10] = read-out: IC50 PL^pro (SARS-CoV-2), mean ± SD of 2 independent experiments

| Compound | Percentage of activity of the enzyme in presence of 50 μM of the test compound [1, 9] | IC50 [2, 10] | Conductivity ΛM ([3]; 24 h) | Conductivity ΛM ([3]; 48 h) | Conductivity ΛM ([3]; start) | further results |
| --- | --- | --- | --- | --- | --- | --- |
| CCn1c[n+](CC)c2ccccc21.[Cl][Ag] [Ag-1a, 1,3-Diethyl benzimidazolium silver(I) chloride] | 106 ± 2% | 210 ± 30 nM | 3.09 S mol^−1 cm^2 | 3.31 S mol^−1 cm^2 | 3.00 S mol^−1 cm^2 | – |
| CCn1c[n+](CC)c2ccccc21.[Ag][I] [Ag-1b, 1,3-Diethyl-benzimidazolium silver(I) iodide] | 110 ± 0% | 240 ± 110 nM | 9.31 S mol^−1 cm^2 | 9.70 S mol^−1 cm^2 | 8.44 S mol^−1 cm^2 | Effect on viral activity at higher dosages [4]: completely terminated viral activity |
| CCn1c[n+](CC)c2ccc(OC)cc21.[Cl][Ag] [Ag-2a, 1,3-Diethyl-5-methoxy-benzimidazolium silver(I) chloride] | 98 ± 15% | 180 ± 20 nM | 3.13 S mol^−1 cm^2 | 3.37 S mol^−1 cm^2 | 2.94 S mol^−1 cm^2 | – |
| CCn1c[n+](CC)c2ccc(OC)cc21.[Ag][I] [Ag-2b, 1,3-Diethyl-5-methoxy-benzimidazolium silver(I) iodide] | 115 ± 4% | 430 ± 60 nM | 9.25 S mol^−1 cm^2 | 9.82 S mol^−1 cm^2 | 9.19 S mol^−1 cm^2 | – |
| CC(C)n1c[n+](C(C)C)c2ccccc21.[Cl][Ag] [Ag-3a, 1,3-Diisopropyl benzimidazolium silver(I) chloride] | 116 ± 5% | 210 ± 20 nM | 2.70 S mol^−1 cm^2 | 2.67 S mol^−1 cm^2 | 2.34 S mol^−1 cm^2 | Increase of molecular conductivity upon 10-fold dilution [3]: 2–4 fold |
| CC(C)n1c[n+](C(C)C)c2ccccc21.[Ag][I] [Ag-3b, 1,3-Diisopropyl benzimidazolium silver(I) iodide] | 111 ± 14% | 190 ± 40 nM | 7.00 S mol^−1 cm^2 | 6.69 S mol^−1 cm^2 | 6.67 S mol^−1 cm^2 | Effect on viral activity at higher dosages [4]: completely terminated viral activity; Increase of molecular conductivity upon 10-fold dilution [3]: only slightly increased |
| COc1ccc2c(c1)n(C(C)C)c[n+]2C(C)C.[Cl][Ag] [Ag-4a, 1,3-Diisopropyl-5-methoxy-benzimidazolium silver(I) chloride] | 115 ± 4% | 220 ± 110 nM | 2.25 S mol^−1 cm^2 | 2.40 S mol^−1 cm^2 | 2.15 S mol^−1 cm^2 | – |
| COc1ccc2c(c1)n(C(C)C)c[n+]2C(C)C.[Ag][I] [Ag-4b, 1,3-Diisopropyl-5-methoxy-benzimidazolium silver(I) iodide] | 116 ± 2% | 390 ± 70 nM | 6.92 S mol^−1 cm^2 | 7.32 S mol^−1 cm^2 | 6.72 S mol^−1 cm^2 | IC50 ([4]; read-out: IC50 antiviral efficacy (spike protein staining)): 580 nM; Enzymatic activity (% of untreated control) ([2]; 0.75 μM, after 60 min): approx. 40%; Enzymatic turnover (% of untreated control) ([2]; 0.75 μM, from beginning up to 30 min of exposure): approx. 60%; IC50 [5]: 13700 ± 1020 nM; Cytotoxicity against almost confluent Caco-2 cell layers [6]: non-toxic up to 500 μM; Mechanism of inhibition ([7]; Lineweaver-Burk, parallel lines): uncompetitive enzyme inhibitor; Ki (enzyme-substrate-inhibitor complex) ([7]; uncompetitive model): 480 ± 220 nM; Zn ejection efficacy ([8]; 1.0 μM compound): low efficacy; Zn ejection efficacy ([8]; 10 μM compound): high efficacy |
| O=[N+]([O-])[O-].[Ag+] [AgNO3, silver nitrate, reference compound] | 97 ± 6% | 700 ± 270 nM | 38 S mol^−1 cm^2 | 38 S mol^−1 cm^2 | 38 S mol^−1 cm^2 | IC50 [5]: 12000 ± 870 nM; Conductivity ([3]; in DMSO, periods up to 48 h): 38 S mol^−1 cm^2 |
| CCN(CC)C(=S)SSC(=S)N(CC)CC [Disulfiram, reference compound] | – | – | – | – | – | Zn ejection efficacy ([8]; 1.0 μM compound): low efficacy; Zn ejection efficacy ([8]; 10 μM compound): high efficacy |
| CC(=O)O.[Ag+].c1ccc(CN2[CH-]N(Cc3ccccc3)C(c3ccccc3)=C2c2ccccc2)cc1 [SBC3, reference compound] | – | – | 2.25 S mol^−1 cm^2 | 2.31 S mol^−1 cm^2 | 2.15 S mol^−1 cm^2 | Inhibition of 3CL^pro enzymatic activity [1]: some moderate inhibition; Percentage of activity of the enzyme in presence of 50 μM of the test compound [1]: >50 (70 ± 4%); IC50 ([1]; read-out: IC50 3CL^pro (SARS-CoV-2)): > 50000 nM; IC50 ([2]; read-out: IC50 PL^pro (SARS-CoV-2)): 260 ± 30 nM; Increase of molecular conductivity upon 10-fold dilution [3]: 2–4 fold |
| COc1ccc2c(c1)n(C(C)C)c[n+]2C(C)C [compound 4, 1,3-Diisopropyl-5-methoxy-benzimidazolium iodide] | – | – | – | – | – | IC50 [2]: > 100000 nM |
